Values after ≈ are worked out from the molar mass of the structure shown. Active and inactive are the calls of the source. No cut-off for these calls is given here.
Experiments:
Staphylococcus aureus = experiment: Antibacterial activity against Staphylococcus aureus ATCC 25923 after 72 hrs by broth micro-dilution method; type: functional; details: ATCC 25923, 72 h
In short: (§1)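 Compounds dissolved in H2O and tested at 2.5, 5, 10 and 20 mg/mL. Each strain was seeded in 1 cm3 nutrient broth, mixed with 9 cm3 melted (45 °C) nutrient agar and poured; 4 mm wells were cut. 100 µL compound solution per well, incubated 72 h at 37 °C, and inhibition zone diameter measured. MIC derived from % inhibition at the four levels. Duplicate, repeated twice; modal values. Ampicillin reference.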

Aspergillus flavus = experiment: Antifungal activity against Aspergillus flavus after 72 hrs by broth micro-dilution method; type: functional
In short: (§2)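 Aqueous compound solutions, 2.5 to 20 mg/mL, 100 µL per 4 mm well in nutrient agar seeded from nutrient broth culture (1 cm3 broth with 9 cm3 agar at 45 °C). Plates incubated 72 h at 28 °C and clear-zone diameter measured. MIC taken from inhibition at four concentration levels. Duplicate, repeated twice, modal values. Amphotericin B standard.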

Candida albicans = experiment: Antifungal activity against Candida albicans NCIM 3100 after 72 hrs by broth micro-dilution method; type: functional; in short: as §2
Bacillus subtilis = experiment: Antibacterial activity against Bacillus subtilis after 72 hrs by broth micro-dilution method; type: functional; in short: as §1
Pseudomonas aeruginosa = experiment: Antibacterial activity against Pseudomonas aeruginosa ATCC 27853 after 72 hrs by broth micro-dilution method; details: ATCC 27853, 72 h
Escherichia coli = experiment: Antibacterial activity against Escherichia coli ATCC 25922 after 72 hrs by broth micro-dilution method; details: ATCC 25922, 72 h

SMILES	MIC (Staphylococcus aureus) [µg/mL]	MIC (Aspergillus flavus)	MIC (Candida albicans; NCIM 3100, 72 h) [µg/mL]	MIC (Bacillus subtilis) [µg/mL]	MIC (Pseudomonas aeruginosa) [µg/mL]	MIC (Escherichia coli) [µg/mL]	MIC (Candida albicans)
CCCCn1cc[n+](Cc2ccc(O)c(/C=N/[C@@H]3CCCC[C@H]3/N=C/c3cc(C[n+]4ccn(CCCC)c4)ccc3O)c2)c1.[Cl-].[Cl-] (relative stereo)	16.2	inactive	> 250	11.2	> 5000	16.7	–
CC1(C)S[C@@H]2[C@H](NC(=O)[C@H](N)c3ccccc3)C(=O)N2[C@H]1C(=O)O [AMPICILLIN]	12.5 (≈ 35.8 µM)	inactive	–	20 (≈ 57.2 µM)	> 1000	15 (≈ 42.9 µM)	inactive
Cc1[nH]cc[n+]1Cc1ccc(O)c(/C=N/[C@@H]2CCCC[C@H]2/N=C/c2cc(C[n+]3cc[nH]c3C)ccc2O)c1.[Cl-].[Cl-] (relative stereo)	17.6	inactive	> 250	17.5	> 10000	17.1	–
Cc1[nH]cc[n+]1Cc1cc(/C=N/[C@@H]2CCCC[C@H]2/N=C/c2cc(C[n+]3cc[nH]c3C)cc(C(C)(C)C)c2O)c(O)c(C(C)(C)C)c1.[Cl-].[Cl-] (relative stereo)	14.9	inactive	55.5	12.1	> 10000	13.3	–

Continued, in another order:

MIC (Staphylococcus aureus) [µg/mL]	MIC (Aspergillus flavus)	MIC (Candida albicans; NCIM 3100, 72 h) [µg/mL]	MIC (Bacillus subtilis) [µg/mL]	MIC (Pseudomonas aeruginosa) [µg/mL]	MIC (Escherichia coli) [µg/mL]	SMILES	MIC (Candida albicans)
> 250	inactive	> 250	15.2	> 10000	> 250	CCn1cc[n+](Cc2ccc(O)c(/C=N/[C@@H]3CCCC[C@H]3/N=C/c3cc(C[n+]4ccn(CC)c4)ccc3O)c2)c1.[Cl-].[Cl-] (relative stereo)	–
16	inactive	85.2	16.4	> 5000	12.2	CCCCn1cc[n+](Cc2cc(/C=N/[C@@H]3CCCC[C@H]3/N=C/c3cc(C[n+]4ccn(CCCC)c4)cc(C(C)(C)C)c3O)c(O)c(C(C)(C)C)c2)c1.[Cl-].[Cl-] (relative stereo)	–
18.4	inactive	> 250	16	> 10000	> 250	CCn1cc[n+](Cc2cc(/C=N/[C@@H]3CCCC[C@H]3/N=C/c3cc(C[n+]4ccn(CC)c4)cc(C(C)(C)C)c3O)c(O)c(C(C)(C)C)c2)c1.[Cl-].[Cl-] (relative stereo)	–
–	40 µg/mL (≈ 43.3 µM)	80 (≈ 86.6 µM)	–	–	–	C[C@@H]1[C@H](O)[C@@H](C)/C=C/C=C/C=C/C=C/C=C/C=C/C=C/[C@H](O[C@@H]2O[C@H](C)[C@@H](O)[C@H](N)[C@@H]2O)C[C@@H]2O[C@](O)(C[C@@H](O)C[C@@H](O)[C@H](O)CC[C@@H](O)C[C@@H](O)CC(=O)O[C@H]1C)C[C@H](O)[C@H]2C(=O)O [AMPHOTERICIN B]	–
